# Reference: ChEMBL document CHEMBL1250434, “A novel achiral seco-cyclopropylpyrido[e]indolone (CPyI) analog of CC-1065 and the duocarmycins: synthesis, DNA interactions, in vivo anticancer and anti-parasitic evaluation” (Bioorg Med Chem, 2010)
# Legend:
# SK-MEL-2 = test: Cytotoxicity against human SK-MEL-2 cells after 48 hrs by sulforhodamine B assay; type: functional; conditions: SK-MEL-2, 48 h, read-out: pLC50 (the source's name) (converted)
# Procedure, shortened: (§1)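 NCI human cancer cell line panel. Continuous 48 h drug exposure, viability by sulforhodamine B. GI50, TGI and LC50 derived from dose–response curves.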
# SK-MEL-28 = test: Cytotoxicity against human SK-MEL-28 cells after 48 hrs by sulforhodamine B assay; type: functional; conditions: SK-MEL-28, 48 h, read-out: pLC50 (the source's name) (converted); procedure, shortened: as §1
# UACC-62 = test: Cytotoxicity against human UACC62 cells after 48 hrs by sulforhodamine B assay; type: functional; conditions: UACC-62, 48 h, read-out: pLC50 (the source's name) (converted); procedure, shortened: as §1
# IGROV-1 = test: Cytotoxicity against human IGROV1 cells after 48 hrs by sulforhodamine B assay; type: functional; conditions: IGROV-1, 48 h, read-out: pLC50 (the source's name) (converted); procedure, shortened: as §1
# OVCAR-3 = test: Cytotoxicity against human OVCAR-3 cells after 48 hrs by sulforhodamine B assay; type: functional; conditions: OVCAR-3, 48 h, read-out: pLC50 (the source's name) (converted); procedure, shortened: as §1
# OVCAR-4 = test: Cytotoxicity against human OVCAR4 cells after 48 hrs by sulforhodamine B assay; type: functional; conditions: OVCAR-4, 48 h, read-out: pLC50 (the source's name) (converted); procedure, shortened: as §1
# OVCAR-8 = test: Cytotoxicity against human OVCAR8 cells after 48 hrs by sulforhodamine B assay; type: functional; conditions: OVCAR-8, 48 h, read-out: pLC50 (the source's name) (converted); procedure, shortened: as §1
# SK-OV-3 = test: Cytotoxicity against human SKOV3 cells after 48 hrs by sulforhodamine B assay; type: functional; conditions: SK-OV-3, 48 h, read-out: pLC50 (the source's name) (converted); procedure, shortened: as §1
# 786-0 = test: Cytotoxicity against human 786-0 cells after 48 hrs by sulforhodamine B assay; type: functional; conditions: 786-0, 48 h, read-out: pLC50 (the source's name) (converted); procedure, shortened: as §1
# CAKI-1 = test: Cytotoxicity against human Caki1 cells after 48 hrs by sulforhodamine B assay; type: functional; conditions: CAKI-1, 48 h, read-out: pLC50 (the source's name) (converted); procedure, shortened: as §1
# UO-31 = test: Cytotoxicity against human UO31 cells after 48 hrs by sulforhodamine B assay; type: functional; conditions: UO-31, 48 h, read-out: pLC50 (the source's name) (converted); procedure, shortened: as §1
# PC-3 = test: Cytotoxicity against human PC3 cells after 48 hrs by sulforhodamine B assay; type: functional; conditions: PC-3, 48 h, read-out: pLC50 (the source's name) (converted); procedure, shortened: as §1
# DU-145 = test: Cytotoxicity against human DU145 cells after 48 hrs by sulforhodamine B assay; type: functional; conditions: DU-145, 48 h, read-out: pLC50 (the source's name) (converted); procedure, shortened: as §1
# [1] = Cytotoxicity against human Hs 578T cells after 48 hrs by sulforhodamine B assay; type: functional; conditions: read-out: pLC50 (the source's name) (converted); procedure, shortened: as §1
# BT-549 = test: Cytotoxicity against human BT549 cells after 48 hrs by sulforhodamine B assay; type: functional; conditions: BT-549, 48 h, read-out: pLC50 (the source's name) (converted); procedure, shortened: as §1
# T47D = test: Cytotoxicity against human T47D cells after 48 hrs by sulforhodamine B assay; type: functional; conditions: read-out: pLC50 (the source's name) (converted); procedure, shortened: as §1
# [2] = Antitumor activity against mouse B16F0 cells xenografted in C57/BL/6J mouse assessed as […] at 10 mg/kg, ip administered on day 1, 5, and 9 measured after 16 days; type: functional; conditions: route intraperitoneal
# Procedure, shortened: (§2)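 Female C57/BL/6J mice, 5–7 weeks old, 8 per group. Given 200,000 cultured B16-F0 cells (PBS-washed, not mouse-passaged) sc in the left flank on day 0. Dosed 10 mg/kg ip in 1:2 PET/5% glucose on days 1, 5 and 9; controls received vehicle. Tumours measured by caliper about every other day. Volume = length × width². Measurements stopped when 50% of the group had died.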
# [3] = Antitumor activity against mouse B16F0 cells xenografted in C57/BL/6J mouse assessed as […] at 10 mg/kg, ip administered on day 1, 5, and 9 measured after 21 days; type: functional; conditions: route intraperitoneal; procedure, shortened: as §2
# Mus musculus [4] = test: Toxicity in mouse B16F0 cells xenografted C57/BL/6J mouse assessed as reduction of body weight at 10 mg/kg, ip administered on day 1, 5, and 9 measured after 21 days; type: organism-based; design: dose 10 mg/kg, route intraperitoneal; conditions: in vivo, 504 h
# Procedure, shortened: (§3)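 Female C57/BL/6J mice, 5–7 weeks old, 8 per group, carrying sc B16-F0 flank tumours implanted day 0. Dosed 10 mg/kg ip in 1:2 PET/5% glucose on days 1, 5 and 9; vehicle-treated controls on the same schedule. Body weights recorded every other day.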
# Mus musculus [5] = test: Systemic toxicity in mouse B16F0 cells xenografted C57/BL/6J mouse assessed as reduction of body weight at 10 mg/kg, ip administered on day 1, 5, and 9 measured after 21 days; type: organism-based; design: dose 10 mg/kg, route intraperitoneal; conditions: in vivo, 504 h; procedure, shortened: as §3
# Leishmania donovani = test: Antimicrobial activity against promastigotes of Leishmania donovani assessed as inhibition of cell proliferation after 72 hrs by alamar blue assay; type: functional, organism-based
# Procedure, shortened: (§4)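 Promastigotes at 5 × 10^4 cells/well in DME-L medium with 10% heat-inactivated FBS, hemin, xanthine and penicillin-streptomycin. Exposed to 0.03 nM to 64 µM compound for 72 h at 26 °C. Alamar blue added, incubated 15 h, dye reduction read by fluorescence ex 530/em 590 nm.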
# Trypanosoma brucei = test: Antimicrobial activity against procyclic form of Trypanosoma brucei 427 assessed as inhibition of cell proliferation after 72 hrs by alamar blue assay; type: functional, organism-based; conditions: Trypanosoma brucei, 427, 72 h
# Procedure, shortened: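 T. brucei 427 procyclic forms grown in SDM 79 medium with 0.03 nM to 64 µM compound for 72 h at 26 °C. Proliferation read by Alamar blue reduction after a further 15 h, fluorescence ex 530/em 590 nm.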
# Plasmodium falciparum = test: Antimicrobial activity against Plasmodium falciparum infected in human erythrocytes assessed as growth inhibition; type: functional, organism-based
# Procedure, shortened: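 P. falciparum grown in human erythrocytes at 3–5% hematocrit in complete medium. In vitro growth assay at six concentrations, in triplicate, in three independent experiments.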
# Leishmania mexicana = test: Antimicrobial activity against promastigotes of Leishmania mexicana assessed as inhibition of cell proliferation after 72 hrs by alamar blue assay; type: functional, organism-based; procedure, shortened: as §4
structure (smiles),measurement,setting,value
COc1cc2cc(C(=O)Nc3cc(O)c4ncc(C)cc4c3CCCl)[nH]c2c(OC)c1OC,CC50,SK-MEL-2,> 100000 nM
same,CC50,SK-MEL-28,> 100000 nM
same,CC50,UACC-62,< 10 nM
same,CC50,IGROV-1,> 100000 nM
same,CC50,OVCAR-3,2630 nM
same,CC50,OVCAR-4,6030 nM
same,CC50,OVCAR-8,275 nM
same,CC50,SK-OV-3,> 100000 nM
same,CC50,786-0,135 nM
same,CC50,CAKI-1,1550 nM
same,CC50,UO-31,> 100000 nM
same,CC50,PC-3,11500 nM
same,CC50,DU-145,2190 nM
same,CC50,[1],> 100000 nM
same,CC50,BT-549,> 100000 nM
same,CC50,T47D,> 100000 nM
same,Activity,[2],1700 mm3
same,Activity,[3],2000 mm3
same,Activity,Mus musculus [4],Non-toxic
same,Activity,Mus musculus [5],Toxic
same,IC50,Leishmania donovani,340 nM
same,IC50,Trypanosoma brucei,56 nM
same,IC50,Plasmodium falciparum,1.8 nM
same,IC50,Leishmania mexicana,119 nM
